The source of these data is ChEMBL document CHEMBL3797096, “Synthesis and in vitro evaluation of (R), (S) and (R/S)-2-hexyne-1,4-diol, a natural product produced by fungus Clitocybe catinus, and related analogs as potential anticancer agents” (Bioorg Med Chem Lett, 2016).

Structures are written as SMILES. The source made the active and inactive calls. No cut-off for these calls is given here.

The subject of data set [1] is NCI-H292. Kind of data set: Cytotoxicity against human NCI-H292 cells assessed as cell death at 100 ug/ml after 72 hrs by MTT assay. It counts as functional. The method in brief: (§1)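 Single-concentration colorimetric MTT screen of test compounds at a fixed final concentration. Incubation was 72 h, and the read-out was growth inhibition of the tumour cell lines. Values are given as means with standard deviations. Doxorubicin served as the positive control.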

For data set [2], the system named is MCF7. Kind of data set: Cytotoxicity against human MCF7 cells assessed as cell death at 100 ug/ml after 72 hrs by MTT assay. In kind it is functional. The method, boiled down: as §1
Data set [3] has as its system K562. Kind of data set: Cytotoxicity against human K562 cells assessed as cell death at 100 ug/ml after 72 hrs by MTT assay. In kind it is functional. The method, boiled down: as §1
Data set [4] in a line: Cytotoxicity against human HL60 cells assessed as cell death at 100 ug/ml after 72 hrs by MTT assay. In kind it is functional, HL-60. The method, boiled down:
as §1

The test system of the next data set is J774.A1. Kind of data set: Cytotoxicity against mouse J774.A1 cells at 100 ug/ml after 72 hrs by MTT assay. It counts as cell-based. The note with it: j774.a1, 72 h. The method in brief: (§2)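 Single-concentration screen of mouse cells at 100 µg/mL final concentration. Viability read by colorimetric MTT assay after 72 h of incubation; percent growth inhibition given as means (standard deviations); doxorubicin as positive control.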

In a further data set the test system is RAW264.7. Kind of data set: Cytotoxicity against mouse RAW264.7 cells at 100 ug/ml after 72 hrs by MTT assay. The following applies: raw264.7, 72 h. In kind it is cell-based. The method in brief:
as §2

Data set [5] in a line: Cytotoxicity against human Hep2 cells assessed as cell death at 100 ug/ml after 72 hrs by MTT assay. In kind it is functional, HEp-2. The method, boiled down: as §1
The subject of the next data set is HEp-2. Kind of data set: Cytotoxicity against human Hep2 cells after 72 hrs by MTT assay. It counts as functional, cell-based. The method in brief:
(§3)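 Colorimetric MTT assay on human tumour cells after 72 h of incubation; values expressed as means (standard deviations), with doxorubicin as positive control.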

For data set [6], the system named is NCI-H292. Kind of data set: Cytotoxicity against human NCI-H292 cells after 72 hrs by MTT assay. In kind it is functional, cell-based. The method, boiled down:
as §3

Data set [7] deals with MCF7. Kind of data set: Cytotoxicity against human MCF7 cells after 72 hrs by MTT assay. It counts as functional, cell-based. The method, boiled down:
as §3

Data set [8] deals with K562. Kind of data set: Cytotoxicity against human K562 cells after 72 hrs by MTT assay. In kind it is functional, cell-based. The method, boiled down:
as §3

Another data set deals with HL-60. Kind of data set: Cytotoxicity against human HL60 cells after 72 hrs by MTT assay. It counts as functional, cell-based. The method, boiled down: as §3

In the case of `CC(C)C(O)C#CCO` (stereo unspecified), the Activity in the data set with NCI-H292 [1] was 69.8%; in the data set on MCF7 [2] it was 28.7%; in the data set on K562 [3], 20.9%; in data set [4], 0%; in the data set with J774.A1 it was 2%; in the data set with RAW264.7, 17.8%. For the same compound, in data set [5], the Activity was 42.7%.
For `CC[C@H](O)C#CCO`, the Activity with NCI-H292 [1] was determined as 85%; with MCF7 [2], 51.6%; in the data set with K562 [3], 27%; in data set [4], 1.4%; with J774.A1 it was 1.7%; with RAW264.7 it was 19.5%. Moreover, in data set [5], the Activity is given as 31.3%.
Regarding `CC(C)C(O)C#CC(C)(C)O` (stereo unspecified), the Activity with NCI-H292 [1] was determined as 21.5%; in the data set on MCF7 [2], 40.7%; with K562 [3], 9.7%; in data set [4], 7.3%; in the data set with J774.A1, 55.3%; with RAW264.7, 0%. Moreover, the Activity in [5] was determined as 0%.
With `CC(C)C(O)C#CCCO` (stereo unspecified), the Activity with NCI-H292 [1] was 49.9%; in the data set on MCF7 [2], 54.1%; in the data set on K562 [3], 0%; in data set [4], 0%; in the data set on J774.A1 it was 30.4%; in the data set on RAW264.7 it was 17.8%. In data set [5], the Activity stood at 85.7%.
As for `CC(O)C#CC(O)(c1ccccc1)c1ccccc1` (stereo unspecified), the Activity in the data set on NCI-H292 [1] came to 91%; in the data set on MCF7 [2], 27.3%; with K562 [3], 80%; in [4] it was 96.1%; with J774.A1, 93.1%; with RAW264.7, 95%. For the same compound, in data set [5], the Activity worked out at 84%.
Take `CCCCCC(O)C#CCO` (stereo unspecified): the Activity (with NCI-H292 [1]; in the data set with MCF7 [2]; in the data set with K562 [3]; in [4]; in the data set with J774.A1; with RAW264.7) was 100% throughout. Besides, the Activity in [5] was found to be 100%. Besides, the TGI entry in the data set with HEp-2, with NCI-H292 [6], in the data set with MCF7 [7], in the data set with K562 [8] and with HL-60 was “Active” throughout.
`CC(O)C#CC1(O)CCCCC1` (stereo unspecified): the Activity is on record as 6.6% with NCI-H292 [1]; 40.8% with MCF7 [2]; 16.7% with K562 [3]; 8.9% in [4]; 57.5% in the data set on J774.A1; 4.2% in the data set on RAW264.7. In addition, the Activity in [5] amounted to 9.3%.
For the compound `CC(O)CC#CCO` (stereo unspecified), the Activity in the data set with NCI-H292 [1] is reported as 20.2%; in the data set with MCF7 [2], 0%; in the data set on K562 [3], 0%; in data set [4] it was 11%; with J774.A1, 60.8%; in the data set on RAW264.7, 8.5%. The Activity in data set [5] is 14.8%.
With `CCC(O)C#CCCO` (stereo unspecified), the Activity with NCI-H292 [1] was 15.5%; with MCF7 [2], 34.3%; in the data set with K562 [3], 0%; in data set [4], 5.1%; in the data set on J774.A1, 42.6%; in the data set on RAW264.7, 6.1%. Further, the Activity in data set [5] is on record as 12.9%.
In the case of `COc1cccc2c1C(=O)c1c(O)c3c(c(O)c1C2=O)C[C@@](O)(C(=O)CO)C[C@@H]3O[C@H]1C[C@H](N)[C@H](O)[C@H](C)O1` [DOXORUBICIN], the Activity with NCI-H292 [1] stood at 94.1%; in the data set on MCF7 [2], 74.8%; in the data set on K562 [3], 91.7%; in data set [4] it was 92.9%; in the data set with J774.A1 it was 96%; with RAW264.7, 96.5%. For the same compound, in [5], the Activity turned out to be 79.4%.
Regarding `CC(O)C#CCCO` (stereo unspecified), the Activity with NCI-H292 [1] was determined as 0.3%; with MCF7 [2] it was 17.8%; in the data set on K562 [3], 25.1%; in data set [4], 0%; in the data set with J774.A1, 16.5%; in the data set on RAW264.7, 9.4%. Also, the Activity in data set [5] was found to be 2.2%.
As for `CC[C@@H](O)C#CCO`, the Activity in the data set on NCI-H292 [1] came out at 55.7%; in the data set with MCF7 [2], 52.5%; in the data set on K562 [3] it was 40.9%; in data set [4], 12.1%; with J774.A1 it was 0.2%; in the data set on RAW264.7, 9.6%. For the same compound, the Activity in data set [5] was 38.8%.
As for `CC(O)CC#CCCO` (stereo unspecified), the Activity was determined as 71.5% in the data set on NCI-H292 [1]; 69.5% in the data set on MCF7 [2]; 0% in the data set with K562 [3]; 9.6% in data set [4]; 15.7% in the data set with J774.A1; 19.3% in the data set on RAW264.7. Besides, the Activity in data set [5] was determined as 84.1%.
As to `CCC(O)C#CCO` (stereo unspecified), the Activity (with NCI-H292 [1]; in the data set on MCF7 [2]; with K562 [3]; in data set [4]; in the data set on J774.A1; in the data set with RAW264.7) was 100% in each case. Moreover, the Activity in data set [5] was 100%. Moreover, the TGI entry in the data set on HEp-2, in the data set on NCI-H292 [6], in the data set with MCF7 [7], with K562 [8] and with HL-60 was “Active” in each case.
In the case of `OCC#CC(O)c1ccccc1` (stereo unspecified), the Activity was 86.9% in the data set on NCI-H292 [1]; 68.1% with MCF7 [2]; 3.8% in the data set on K562 [3]; 29.5% in data set [4]; 17.1% in the data set with J774.A1; 16% with RAW264.7. Besides, in [5], the Activity is 28.1%.
As to `CC(O)C#CCO` (stereo unspecified), the Activity (in the data set on NCI-H292 [1]; in the data set on MCF7 [2]; in the data set on K562 [3]; in data set [4]; in the data set on J774.A1; in the data set with RAW264.7) was 100% each time. Further, the Activity in data set [5] worked out at 100%. For the same compound, the TGI entry with HEp-2, in the data set with NCI-H292 [6], in the data set on MCF7 [7], in the data set on K562 [8] and in the data set with HL-60 was “Active” each time.
With `CCCC(O)C#CCO` (stereo unspecified), the Activity (with NCI-H292 [1]; in the data set with MCF7 [2]; in the data set on K562 [3]; in [4]; in the data set on J774.A1; in the data set with RAW264.7) was 100% throughout. Moreover, in data set [5], the Activity amounted to 100%. In addition, the TGI result in the data set with HEp-2, in the data set on NCI-H292 [6], in the data set with MCF7 [7], with K562 [8] and in the data set with HL-60 was “Active” throughout.
`CCC(C)(O)C#CCO` (stereo unspecified): the Activity turned out to be 5% in the data set with NCI-H292 [1]; 27.2% in the data set with MCF7 [2]; 16% in the data set with K562 [3]; 13.3% in [4]; 61.2% in the data set with J774.A1; 0% with RAW264.7. Also, the Activity in [5] stood at 0%.
